Source: PMC12417823 (Neuro-Oncology, 2025)

What was measured:
[1] = tested on: Per2::Luc reporter in Cry2 knockout fibroblasts; assay: Per2::Luc repression assay; assay type: cell-based, mice; conditions: Cry2 knockout cells, compared to wild type
Outline: (§1)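 Mouse fibroblasts carrying a Per2::Luc knock-in reporter (wild type, Cry1/Cry2 double, Cry1 or Cry2 knockout) grown 2 days to confluency in 384-well plates, then given test compound dilution series (final 0.7% DMSO). After 2 days, medium replaced with BrightGlo and luminescence read. Change is relative to DMSO control, n = 3–4 biological samples. IC50 from sigmoidal dose–response fit.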

[2] = tested on: CRY1/CRY2; conditions: cited from earlier work
[3] = tested on: Per2::Luc reporter in Cry1 knockout fibroblasts; assay: Per2::Luc repression assay; assay type: cell-based, mice; conditions: Cry1 knockout cells
Outline: as §1

O=C1NCCN1C[C@H](O)Cn1c2ccc(F)cc2c2cc(F)ccc21 [SHP1703]
repression of Per2::Luc reporter activity [1]: reduced overall repression
CRY isoform selectivity [2]: selective for CRY2

O=C1NCCN1CC(O)Cn1c2ccc(F)cc2c2cc(F)ccc21 (stereo not drawn) [SHP656]
repression of Per2::Luc reporter activity [1]: reduced overall repression
CRY isoform selectivity [2]: selective for CRY2

CS(=O)(=O)N(Cc1ccco1)CC(O)Cn1c2ccccc2c2ccccc21 (stereo not drawn) [KL001]
repression of Per2::Luc reporter activity [3]: less effective than intact cells
CRY isoform selectivity [2]: does not display a CRY isoform selectivity
